From ChEMBL document CHEMBL5316281, “Trojan Horse Siderophore Conjugates Induce Pseudomonas aeruginosa Suicide and Qualify the TonB Protein as a Novel Antibiotic Target” (2023)
Activity calls are given as the source filed them. No cut-off for these calls is given here. Where a SMILES comes first, the peptide text is derived from it. [ ]: non-standard residue; d: D form. The star is where a group is joined. X6 = CC(=O)Oc1cccc(C(=O)NCc2cc(CNC(=O)c3cccc(OC(C)=O)c3OC(C)=O)c(NC(=O)CCCc3cn(CCOCCOCCOCCOCCOCCOCCOCCOCCNC(=O)COCC(=O)*)nn3)c(CNC(=O)c3cccc(OC(C)=O)c3OC(C)=O)c2)c1OC(C)=O; X1 = O=C(COCC(=O)*)NCCOCCOCCOCCOCCOCCOCCOCCOCCn1cc(CCCC(=O)Nc2c(CNC(=O)c3cccc(O)c3O)cc(CNC(=O)c3cccc(O)c3O)cc2CNC(=O)c2cccc(O)c2O)nn1; X5 = O=C(CCSSCCC(=O)*)NCCOCCOCCOCCOCCOCCn1cc(CCCC(=O)Nc2c(CNC(=O)c3cccc(O)c3O)cc(CNC(=O)c3cccc(O)c3O)cc2CNC(=O)c2cccc(O)c2O)nn1; Benzoyl(2,3-diOH) = O=C(c1cccc(O)c1O)*

Tests used:
Pseudomonas aeruginosa [1] = test: Antimicrobial activity against Pseudomonas aeruginosa PAO1 assessed as inhibition of bacterial growth in presence of iron-depleted CAA medium; assay type: functional, organism-based
Pseudomonas aeruginosa [2] = test: Antimicrobial activity against Pseudomonas aeruginosa harboring deltapvdF-deltapchA mutant assessed as inhibition of bacterial growth by measuring minimal inhibitory concentration incubated for 24 hrs in presence of iron-depleted CAA medium; assay type: functional
Pseudomonas aeruginosa [3] = test: Antimicrobial activity against Pseudomonas aeruginosa harboring deltapvdF-deltapchA mutant assessed as inhibition of bacterial growth by measuring minimal inhibitory concentration incubated for 48 hrs in presence of iron-depleted CAA medium; assay type: functional
Pseudomonas aeruginosa [4] = test: Antimicrobial activity against Pseudomonas aeruginosa harboring deltapvdF-deltapchA mutant assessed as increase in pfeA transcription level at 10 uM incubated for 8 hrs in presence of iron-depleted CAA medium by qRT-PCR analysis; assay type: functional, organism-based
Summary of the method: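 Cells grown in CAA medium for 8 h at 30 °C with vigorous shaking, with or without 10 μM compound; 2.5 x 10⁸ cells stabilized in two volumes RNAprotect; RNA processed per earlier protocol; RT-qPCR with primer efficiencies from serially diluted genomic DNA; double ΔCT analysis.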

| Molecule | Activity (Pseudomonas aeruginosa [1]) | MIC (Pseudomonas aeruginosa [2]) | MIC (Pseudomonas aeruginosa [3]) | Activity (Pseudomonas aeruginosa [4]) |
| --- | --- | --- | --- | --- |
| CC[C@@H](C)[C@@H](NC(=O)[C@@H](CCSC)NC(=O)[C@H](NC(=O)[C@@H](C)NC(=O)CNC(=O)[C@@H](CC(C)C)NC(=O)[C@@H](CC(=O)O)NC(=O)[C@H](NC(=O)[C@@H](CO)NC(=O)[C@@H](CO)NC(=O)[C@@H](CC(=O)O)NC(=O)c1cccc(O)c1O)C(C)C)[C@H](C)O)C(=O)N[C@@H](C(=O)N[C@H](CO)C(=O)N[C@H](CC(N)=O)C(=O)N[C@H](CCC(N)=O)C(=O)N[C@H](CC(C)C)C(=O)NCC(=O)N[C@@H](C(=O)N[C@@H](C(=O)N[C@H](CCCCN)C(N)=O)[C@H](C)CC)[C@H](C)O)[C@@H](C)O | inactive | > 64 µM | > 64 µM |  |
| CC(C)[C@H](NC(=O)[C@@H](NC(=O)[C@@H](NC(=O)[C@H](CCC(N)=O)NC(=O)[C@H](CCC(=O)O)NC(=O)COCC(=O)NCCOCCOCCOCCOCCOCCOCCOCCOCCn1cc(CCCC(=O)Nc2c(CNC(=O)c3cccc(O)c3O)cc(CNC(=O)c3cccc(O)c3O)cc2CNC(=O)c2cccc(O)c2O)nn1)[C@@H](C)O)C(C)C)C(=O)N[C@@H](C)C(=O)N[C@H](C(=O)N[C@@H](C)C(=O)N[C@@H](CCC(N)=O)C(=O)N[C@@H](CCCCN)C(N)=O)[C@@H](C)O (X1-EQTVVATAQK-NH2) | inactive | > 64 µM | > 64 µM |  |
| CC[C@@H](C)[C@@H](NC(=O)[C@H](NC(=O)c1cccc(O)c1O)C(C)C)C(=O)N[C@H](CCC(=O)O)C(=O)N[C@H](CC(C)C)C(=O)NCC(=O)N[C@H](CCC(=O)O)C(=O)N[C@H](CCC(N)=O)C(=O)N[C@@H](C(=O)N[C@@H](C(=O)N[C@@H](C(=O)N[C@H](C)C(=O)N[C@@H](C(=O)N[C@H](C)C(=O)N[C@H](CCC(N)=O)C(=O)N[C@H](CCC(=O)O)C(=O)N[C@H](CCC(=O)O)C(=O)N[C@@H](C(=O)N[C@H](CCCCN)C(=O)N[C@H](CCC(N)=O)C(=O)N[C@H](CCCCN)C(N)=O)[C@H](C)O)[C@H](C)O)C(C)C)C(C)C)[C@H](C)O ({Benzoyl(2,3-diOH)}-[dV][dI][dE][dL]G[dE][dQ][dT][dV][dV][dA][dT][dA][dQ][dE][dE][dT][dK][dQ][dK]-NH2) | inactive | > 64 µM | > 64 µM |  |
| CC[C@H](C)[C@H](NC(=O)[C@H](CCSC)NC(=O)[C@@H](NC(=O)[C@H](C)NC(=O)CNC(=O)[C@H](CC(C)C)NC(=O)[C@H](CC(=O)O)NC(=O)[C@@H](NC(=O)[C@H](CO)NC(=O)[C@H](CO)NC(=O)[C@H](CC(=O)O)NC(=O)c1cccc(O)c1O)C(C)C)[C@@H](C)O)C(=O)N[C@H](C(=O)N[C@@H](CO)C(=O)N[C@@H](CC(N)=O)C(=O)N[C@@H](CCC(N)=O)C(=O)N[C@@H](CC(C)C)C(=O)NCC(=O)N[C@H](C(=O)N[C@H](C(=O)N[C@@H](CCCCN)C(N)=O)[C@@H](C)CC)[C@@H](C)O)[C@@H](C)O | inactive | > 64 µM | > 64 µM |  |
| H-VDLGATMITSNK-NH2 | inactive |  |  | inactive |
| CN[C@@H]1[C@@H](O)[C@@H](O[C@@H]2[C@@H](O)[C@H](O[C@H]3O[C@H](C(C)N)CC[C@H]3N)[C@@H](N)C[C@H]2N)OC[C@]1(C)O (some centres not stated) [GENTAMICIN C2] | inactive | 1 µM | 4 µM |  |
| CC[C@H](C)[C@H](NC(=O)[C@@H](NC(=O)c1cccc(O)c1O)C(C)C)C(=O)N[C@@H](CCC(=O)O)C(=O)N[C@@H](CC(C)C)C(=O)NCC(=O)N[C@@H](CCC(=O)O)C(=O)N[C@@H](CCC(N)=O)C(=O)N[C@H](C(=O)N[C@H](C(=O)N[C@H](C(=O)N[C@@H](C)C(=O)N[C@H](C(=O)N[C@@H](C)C(=O)N[C@@H](CCC(N)=O)C(=O)N[C@@H](CCC(=O)O)C(=O)N[C@@H](CCC(=O)O)C(=O)N[C@H](C(=O)N[C@@H](CCCCN)C(=O)N[C@@H](CCC(N)=O)C(=O)N[C@@H](CCCCN)C(N)=O)[C@@H](C)O)[C@@H](C)O)C(C)C)C(C)C)[C@@H](C)O ({Benzoyl(2,3-diOH)}-VIELGEQTVVATAQEETKQK-NH2) | inactive | > 64 µM | > 64 µM |  |
| CC[C@H](C)[C@H](NC(=O)[C@H](CCSC)NC(=O)[C@@H](NC(=O)[C@H](C)NC(=O)CNC(=O)[C@H](CC(C)C)NC(=O)[C@H](CC(=O)O)NC(=O)[C@@H](NC(=O)COCC(=O)NCCOCCOCCOCCOCCOCCOCCOCCOCCn1cc(CCCC(=O)Nc2c(CNC(=O)c3cccc(O)c3O)cc(CNC(=O)c3cccc(O)c3O)cc2CNC(=O)c2cccc(O)c2O)nn1)C(C)C)[C@@H](C)O)C(=O)N[C@H](C(=O)N[C@@H](CO)C(=O)N[C@@H](CC(N)=O)C(=O)N[C@@H](CCCCN)C(N)=O)[C@@H](C)O (X1-VDLGATMITSNK-NH2) | inactive | > 64 µM | > 64 µM |  |
| CC[C@H](C)[C@H](NC(=O)[C@H](CCSC)NC(=O)[C@@H](NC(=O)[C@H](C)NC(=O)CNC(=O)[C@H](CC(C)C)NC(=O)[C@H](CC(=O)O)NC(=O)[C@@H](NC(=O)[C@H](CO)NC(=O)[C@H](CO)NC(=O)[C@@H](N)CC(=O)O)C(C)C)[C@@H](C)O)C(=O)N[C@H](C(=O)N[C@@H](CO)C(=O)N[C@@H](CC(N)=O)C(=O)N[C@@H](CCC(N)=O)C(=O)N[C@@H](CC(C)C)C(=O)NCC(=O)N[C@H](C(=O)N[C@H](C(=O)N[C@@H](CCCCNC(=O)c1cccc(O)c1O)C(N)=O)[C@@H](C)CC)[C@@H](C)O)[C@@H](C)O (H-DSSVDLGATMITSNQLGTIK(Benzoyl(2,3-diOH))-NH2) | inactive | > 64 µM | > 64 µM |  |
| CC[C@H](C)[C@H](NC(=O)[C@@H](N)C(C)C)C(=O)N[C@@H](CCC(=O)O)C(=O)N[C@@H](CC(C)C)C(=O)NCC(=O)N[C@@H](CCC(=O)O)C(=O)N[C@@H](CCC(N)=O)C(=O)N[C@H](C(=O)N[C@H](C(=O)N[C@H](C(=O)N[C@@H](C)C(=O)N[C@H](C(=O)N[C@@H](C)C(=O)N[C@@H](CCC(N)=O)C(=O)N[C@@H](CCC(=O)O)C(=O)N[C@@H](CCC(=O)O)C(=O)N[C@H](C(=O)N[C@@H](CCCCN)C(=O)N[C@@H](CCC(N)=O)C(=O)N[C@@H](CCCCNC(=O)c1cccc(O)c1O)C(N)=O)[C@@H](C)O)[C@@H](C)O)C(C)C)C(C)C)[C@@H](C)O (H-VIELGEQTVVATAQEETKQK(Benzoyl(2,3-diOH))-NH2) | inactive | > 64 µM | > 64 µM |  |
| H-DDLVQMSPSVK-NH2 | inactive |  |  | inactive |
| H-GEQTVVATAQK-NH2 | inactive |  |  | inactive |
| CSCC[C@H](NC(=O)[C@H](CCC(N)=O)NC(=O)[C@@H](NC(=O)[C@H](CC(C)C)NC(=O)[C@H](CC(=O)O)NC(=O)[C@H](CC(=O)O)NC(=O)COCC(=O)NCCOCCOCCOCCOCCOCCOCCOCCOCCn1cc(CCCC(=O)Nc2c(CNC(=O)c3cccc(O)c3O)cc(CNC(=O)c3cccc(O)c3O)cc2CNC(=O)c2cccc(O)c2O)nn1)C(C)C)C(=O)N[C@@H](CO)C(=O)N1CCC[C@H]1C(=O)N[C@@H](CO)C(=O)N[C@H](C(=O)N[C@@H](CCCCN)C(N)=O)C(C)C (X1-DDLVQMSPSVK-NH2) | inactive | > 64 µM | > 64 µM |  |
| CC[C@H](C)[C@H](NC(=O)[C@@H](N)C(C)C)C(=O)N[C@@H](CCC(=O)O)C(=O)N[C@@H](CC(C)C)C(=O)NCC(=O)N[C@@H](CCC(=O)O)C(=O)N[C@@H](CCC(N)=O)C(=O)N[C@H](C(=O)N[C@H](C(=O)N[C@H](C(=O)N[C@@H](C)C(=O)N[C@H](C(=O)N[C@@H](C)C(=O)N[C@@H](CCC(N)=O)C(=O)N[C@@H](CCC(=O)O)C(=O)N[C@@H](CCC(=O)O)C(=O)N[C@H](C(=O)N[C@@H](CCCCN)C(=O)N[C@@H](CCC(N)=O)C(=O)N[C@@H](CCCCNC(=O)CCSSCCC(=O)NCCOCCOCCOCCOCCOCCn1cc(CCCC(=O)Nc2c(CNC(=O)c3cccc(O)c3O)cc(CNC(=O)c3cccc(O)c3O)cc2CNC(=O)c2cccc(O)c2O)nn1)C(N)=O)[C@@H](C)O)[C@@H](C)O)C(C)C)C(C)C)[C@@H](C)O (H-VIELGEQTVVATAQEETKQK(X5)-NH2) | inactive | > 64 µM | > 64 µM |  |
| CC[C@H](C)[C@H](NC(=O)[C@@H](N)C(C)C)C(=O)N[C@@H](CCC(=O)O)C(=O)N[C@@H](CC(C)C)C(=O)NCC(=O)N[C@@H](CCC(=O)O)C(=O)N[C@@H](CCC(N)=O)C(=O)N[C@H](C(=O)N[C@H](C(=O)N[C@H](C(=O)N[C@@H](C)C(=O)N[C@H](C(=O)N[C@@H](C)C(=O)N[C@@H](CCC(N)=O)C(=O)N[C@@H](CCC(=O)O)C(=O)N[C@@H](CCC(=O)O)C(=O)N[C@H](C(=O)N[C@@H](CCCCN)C(=O)N[C@@H](CCC(N)=O)C(=O)N[C@@H](CCCCNC(=O)COCC(=O)NCCOCCOCCOCCOCCOCCOCCOCCOCCn1cc(CCCC(=O)Nc2c(CNC(=O)c3cccc(OC(C)=O)c3OC(C)=O)cc(CNC(=O)c3cccc(OC(C)=O)c3OC(C)=O)cc2CNC(=O)c2cccc(OC(C)=O)c2OC(C)=O)nn1)C(N)=O)[C@@H](C)O)[C@@H](C)O)C(C)C)C(C)C)[C@@H](C)O (H-VIELGEQTVVATAQEETKQK(X6)-NH2) | inactive | > 64 µM | > 64 µM |  |
